Source: ChEMBL document CHEMBL4354828, “Discovery of Taniborbactam (VNRX-5133): A Broad-Spectrum Serine- and Metallo-β-lactamase Inhibitor for Carbapenem-Resistant Bacterial Infections” (J Med Chem, 2020)
≈ marks a conversion by molar mass, not a printed value.

Columns and labels:
[1] = Inhibition of bacterial KPC-2 using imipenem as substrate preincubated for 15 mins followed by susbtrate addition and measured after 10 mins by spectrophotometric method; set-up: species or system Bacteria
[2] = Inhibition of bacterial AmpC using nitrocefin as substrate preincubated for 15 mins followed by susbtrate addition and measured after 10 mins by spectrophotometric method; set-up: species or system Bacteria
[3] = Inhibition of bacterial OXA-48 using nitrocefin as substrate preincubated for 15 mins followed by susbtrate addition and measured after 10 mins by spectrophotometric method; set-up: species or system Bacteria
[4] = Inhibition of bacterial VIM-2 using nitrocefin as substrate preincubated for 15 mins followed by susbtrate addition and measured after 10 mins by spectrophotometric method; set-up: species or system Bacteria
Method in brief: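 Purified β-lactamase inhibition. IC50 values are the average of duplicates unless otherwise indicated.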

Klebsiella pneumoniae [5] = assay: Inhibition of KPC-2 in Klebsiella pneumoniae assessed as meropenem antibacterial activity at 4 ug/ml after 16 to 20 hrs by CLSI-based microbroth dilution method (Rvb >= […] ug/ml)
Klebsiella pneumoniae [6] = assay: Inhibition of OXA-48 in Klebsiella pneumoniae assessed as meropenem antibacterial activity at 4 ug/ml after 16 to 20 hrs by CLSI-based microbroth dilution method (Rvb >= […] ug/ml)
Klebsiella pneumoniae [7] = assay: Inhibition of VIM-4 in Klebsiella pneumoniae assessed as meropenem antibacterial activity at 4 ug/ml after 16 to 20 hrs by CLSI-based microbroth dilution method (Rvb >= […] ug/ml)
[8] = biological target: Beta-lactamase VIM-2 (Pseudomonas aeruginosa) (UniProt Q9K2N0); assay: Inhibition of VIM-2 in Pseudomonas aeruginosa assessed as meropenem antibacterial activity at 4 ug/ml after 16 to 20 hrs by CLSI-based microbroth dilution method (Rvb >= […] ug/ml)
[9] = system: Klebsiella pneumoniae ATCC BAA-1705; assay: Inhibition of KPC-2 in Klebsiella pneumoniae ATCC BAA 1705 assessed as piperacillin antibacterial activity at 16 ug/ml after 16 to 20 hrs by CLSI-based microbroth dilution method (Rvb > […] ug/ml)
Klebsiella pneumoniae [10] = assay: Inhibition of VIM-27/CTX-M-15/SHV-11/OXA-1 in Klebsiella pneumoniae CDC-0040 assessed as piperacillin antibacterial activity at 16 ug/ml after 16 to 20 hrs by CLSI-based microbroth dilution method
Escherichia coli [11] = assay: Inhibition of NDM-1/CMY-6/OXA-1 in Escherichia coli CDC-0055 assessed as piperacillin antibacterial activity at 16 ug/ml after 16 to 20 hrs by CLSI-based microbroth dilution method
Method in brief: (§1)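 MDR β-lactamase-producing Gram-negative clinical isolates. […] MIC was reported as the inhibitor concentration that restores the partner's antibacterial activity.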

Klebsiella pneumoniae [12] = assay: Inhibition of OXA-232/OXA-9/TEM-1A/CTX-M-15/OXA-1 in Klebsiella pneumoniae CDC-0066 assessed as piperacillin antibacterial activity at 16 ug/ml after 16 to 20 hrs by CLSI-based microbroth dilution method (Rvb > […] ug/ml)
Pseudomonas aeruginosa [13] = assay: Inhibition of KPC-2/PDC-42 in Pseudomonas aeruginosa CDC-0356 assessed as piperacillin antibacterial activity at 16 ug/ml after 16 to 20 hrs by CLSI-based microbroth dilution method (Rvb > […] ug/ml)
Klebsiella pneumoniae [14] = assay: Inhibition of KPC-2/SHV12/TEM-1 in Klebsiella pneumoniae CDC-0361 assessed as piperacillin antibacterial activity at 16 ug/ml after 16 to 20 hrs by CLSI-based microbroth dilution method (Rvb > […] ug/ml)
Escherichia coli [15] = assay: Inhibition of NDM in Escherichia coli CDC-0452 assessed as piperacillin antibacterial activity at 16 ug/ml after 16 to 20 hrs by CLSI-based microbroth dilution method (Rvb > […] ug/ml)
[16] = system: Klebsiella pneumoniae ATCC BAA-1705; assay: Inhibition of KPC-2 in Klebsiella pneumoniae ATCC BAA 1705 assessed as cefepime antibacterial activity at 8 ug/ml after 16 to 20 hrs by CLSI-based microbroth dilution method; method in brief: as §1
Klebsiella pneumoniae [17] = assay: Inhibition of VIM-27/CTX-M-15/SHV-11/OXA-1 in Klebsiella pneumoniae CDC-0040 assessed as cefepime antibacterial activity at 8 ug/ml after 16 to 20 hrs by CLSI-based microbroth dilution method
Escherichia coli [18] = assay: Inhibition of NDM-1/CMY-6/OXA-1 in Escherichia coli CDC-0055 assessed as cefepime antibacterial activity at 8 ug/ml after 16 to 20 hrs by CLSI-based microbroth dilution method; method in brief: as §1
Klebsiella pneumoniae [19] = assay: Inhibition of OXA-232/OXA-9/TEM-1A/CTX-M-15/OXA-1 in Klebsiella pneumoniae CDC-0066 assessed as cefepime antibacterial activity at 8 ug/ml after 16 to 20 hrs by CLSI-based microbroth dilution method (Rvb > […] ug/ml)
Pseudomonas aeruginosa [20] = assay: Inhibition of KPC-2/PDC-42 in Pseudomonas aeruginosa CDC-0356 assessed as cefepime antibacterial activity at 8 ug/ml after 16 to 20 hrs by CLSI-based microbroth dilution method (Rvb > […] ug/ml)
Klebsiella pneumoniae [21] = assay: Inhibition of KPC-2/SHV12/TEM-1 in Klebsiella pneumoniae CDC-0361 assessed as cefepime antibacterial activity at 8 ug/ml after 16 to 20 hrs by CLSI-based microbroth dilution method (reference value: […] ug/ml)
Escherichia coli [22] = assay: Inhibition of NDM in Escherichia coli CDC-0452 assessed as cefepime antibacterial activity after 16 to 20 hrs by CLSI-based microbroth dilution method (reference value: […] ug/ml)
[23] = system: Klebsiella pneumoniae ATCC BAA-1705; assay: Inhibition of KPC-2 in Klebsiella pneumoniae ATCC BAA 1705 assessed as meropenem antibacterial activity at 4 ug/ml after 16 to 20 hrs by CLSI-based microbroth dilution method (reference value: […] ug/ml)
Klebsiella pneumoniae [24] = assay: Inhibition of VIM-27/CTX-M-15/SHV-11/OXA-1 in Klebsiella pneumoniae CDC-0040 assessed as meropenem antibacterial activity at 4 ug/ml after 16 to 20 hrs by CLSI-based microbroth dilution method
Escherichia coli [25] = assay: Inhibition of NDM-1/CMY-6/OXA-1 in Escherichia coli CDC-0055 assessed as meropenem antibacterial activity at 4 ug/ml after 16 to 20 hrs by CLSI-based microbroth dilution method (reference value: […] ug/ml)
Klebsiella pneumoniae [26] = assay: Inhibition of OXA-232/OXA-9/TEM-1A/CTX-M-15/OXA-1 in Klebsiella pneumoniae CDC-0066 assessed as meropenem antibacterial activity at 4 ug/ml after 16 to 20 hrs by CLSI-based microbroth dilution method (reference value: […] ug/ml)
Pseudomonas aeruginosa [27] = assay: Inhibition of KPC-2/PDC-42 in Pseudomonas aeruginosa CDC-0356 assessed as meropenem antibacterial activity at 4 ug/ml after 16 to 20 hrs by CLSI-based microbroth dilution method (reference value: […] ug/ml)
Klebsiella pneumoniae [28] = assay: Inhibition of KPC-2/SHV12/TEM-1 in Klebsiella pneumoniae CDC-0361 assessed as meropenem antibacterial activity at 4 ug/ml after 16 to 20 hrs by CLSI-based microbroth dilution method (reference value: […] ug/ml)
Escherichia coli [29] = assay: Inhibition of NDM in Escherichia coli CDC-0452 assessed as meropenem antibacterial activity at 4 ug/ml after 16 to 20 hrs by CLSI-based microbroth dilution method (reference value: […] ug/ml)
Pseudomonas aeruginosa [30] = assay: Inhibition of VIM in Pseudomonas aeruginosa CDC-0457 assessed as cefepime antibacterial activity at 8 ug/ml after 16 to 20 hrs by CLSI-based microbroth dilution method
Pseudomonas aeruginosa [31] = assay: Inhibition of VIM in Pseudomonas aeruginosa CDC-0457 assessed as meropenem antibacterial activity at 4 ug/ml after 16 to 20 hrs by CLSI-based microbroth dilution method
Pseudomonas aeruginosa [32] = assay: Inhibition of VIM in Pseudomonas aeruginosa CDC-0457 assessed as piperacillin antibacterial activity at 16 ug/ml after 16 to 20 hrs by CLSI-based microbroth dilution method

SMILES: NCC(=O)N[C@H]1CC[C@H](CC(=O)N[C@H]2Cc3cccc(C(=O)O)c3OB2O)CC1
- IC50 [1]: 0.034 µM
- IC50 [2]: 0.006 µM
- IC50 [3]: 0.355 µM
- IC50 [4]: 0.594 µM
- MIC (Klebsiella pneumoniae [5]): 2 mg/L (≈ 4.96 µM)
- MIC (Klebsiella pneumoniae [6]): 8 mg/L (≈ 19.8 µM)
- MIC (Klebsiella pneumoniae [7]): 8 mg/L (≈ 19.8 µM)
- MIC [8]: 8 mg/L (≈ 19.8 µM)

SMILES: O=C(C[C@H]1CC[C@H](NCCO)CC1)N[C@H]1Cc2cccc(C(=O)O)c2OB1O
- IC50 [1]: 0.017 µM
- IC50 [2]: 0.01 µM
- IC50 [3]: 7.55 µM
- IC50 [4]: 1.4 µM
- MIC (Klebsiella pneumoniae [5]): 2 mg/L (≈ 5.12 µM)
- MIC (Klebsiella pneumoniae [6]): 2 mg/L (≈ 5.12 µM)
- MIC (Klebsiella pneumoniae [7]): 0.5 mg/L (≈ 1.28 µM)
- MIC [8]: 4 mg/L (≈ 10.2 µM)

SMILES: N[C@H]1CC[C@H](CC(=O)N[C@H]2Cc3cccc(C(=O)O)c3OB2O)CC1
- IC50 [1]: 0.03 µM
- IC50 [2]: 0.03 µM
- IC50 [3]: 2.24 µM
- IC50 [4]: 0.15 µM
- MIC (Klebsiella pneumoniae [5]): 2 mg/L (≈ 5.78 µM)
- MIC (Klebsiella pneumoniae [6]): 2 mg/L (≈ 5.78 µM)
- MIC (Klebsiella pneumoniae [7]): 2 mg/L (≈ 5.78 µM)
- MIC [8]: 2 mg/L (≈ 5.78 µM)
- MIC [9]: 4 mg/L (≈ 11.6 µM)
- MIC (Klebsiella pneumoniae [10]): > 16 mg/L
- MIC (Escherichia coli [11]): > 16 mg/L
- MIC (Klebsiella pneumoniae [12]): > 16 mg/L
- MIC (Pseudomonas aeruginosa [13]): 4 mg/L (≈ 11.6 µM)
- MIC (Klebsiella pneumoniae [14]): 2 mg/L (≈ 5.78 µM)
- MIC (Escherichia coli [15]): > 16 mg/L
- MIC [16]: 0.125 mg/L (≈ 0.361 µM)
- MIC (Klebsiella pneumoniae [17]): > 16 mg/L
- MIC (Escherichia coli [18]): > 16 mg/L
- MIC (Klebsiella pneumoniae [19]): 4 mg/L (≈ 11.6 µM)
- MIC (Pseudomonas aeruginosa [20]): 4 mg/L (≈ 11.6 µM)
- MIC (Klebsiella pneumoniae [21]): 0.015 mg/L (≈ 0.0433 µM)
- MIC (Escherichia coli [22]): 4 mg/L (≈ 11.6 µM)
- MIC [23]: 0.015 mg/L (≈ 0.0433 µM)
- MIC (Klebsiella pneumoniae [24]): > 16 mg/L
- MIC (Escherichia coli [25]): 8 mg/L (≈ 23.1 µM)
- MIC (Klebsiella pneumoniae [26]): 8 mg/L (≈ 23.1 µM)
- MIC (Pseudomonas aeruginosa [27]): 4 mg/L (≈ 11.6 µM)
- MIC (Klebsiella pneumoniae [28]): 0.015 mg/L (≈ 0.0433 µM)
- MIC (Escherichia coli [29]): 8 mg/L (≈ 23.1 µM)
- MIC (Pseudomonas aeruginosa [30]): 2 mg/L (≈ 5.78 µM)
- MIC (Pseudomonas aeruginosa [31]): > 16 mg/L
- MIC (Pseudomonas aeruginosa [32]): > 16 mg/L

SMILES: N[C@H]1CC[C@@H](CC(=O)N[C@H]2Cc3cccc(C(=O)O)c3OB2O)CC1
- IC50 [1]: 0.12 µM
- IC50 [2]: 0.005 µM
- IC50 [3]: 18 µM
- IC50 [4]: 1.67 µM
- MIC (Klebsiella pneumoniae [5]): 2 mg/L (≈ 5.78 µM)
- MIC (Klebsiella pneumoniae [6]): 16 mg/L (≈ 46.2 µM)
- MIC (Klebsiella pneumoniae [7]): 32 mg/L (≈ 92.4 µM)
- MIC [8]: 32 mg/L (≈ 92.4 µM)

SMILES: O=C(C[C@H]1CC[C@H](N2CCNCC2)CC1)N[C@H]1Cc2cccc(C(=O)O)c2OB1O
- IC50 [1]: 0.02 µM
- IC50 [2]: 0.003 µM
- IC50 [3]: 1.52 µM
- IC50 [4]: 1.5 µM
- MIC (Klebsiella pneumoniae [5]): 4 mg/L (≈ 9.63 µM)
- MIC (Klebsiella pneumoniae [6]): 16 mg/L (≈ 38.5 µM)
- MIC (Klebsiella pneumoniae [7]): 32 mg/L (≈ 77.1 µM)
- MIC [8]: 16 mg/L (≈ 38.5 µM)

SMILES: NCCN[C@H]1CC[C@@H](CC(=O)N[C@H]2Cc3cccc(C(=O)O)c3OB2O)CC1
- IC50 [1]: 0.03 µM
- IC50 [2]: 0.035 µM
- IC50 [3]: 0.67 µM
- IC50 [4]: 0.13 µM
- MIC (Klebsiella pneumoniae [5]): 8 mg/L (≈ 20.6 µM)
- MIC (Klebsiella pneumoniae [6]): 8 mg/L (≈ 20.6 µM)
- MIC (Klebsiella pneumoniae [7]): 4 mg/L (≈ 10.3 µM)
- MIC [8]: 0.5 mg/L (≈ 1.28 µM)

SMILES: O=C(C[C@H]1CC[C@H](NCc2cnc[nH]2)CC1)N[C@H]1Cc2cccc(C(=O)O)c2OB1O
- IC50 [1]: 0.036 µM
- IC50 [2]: 0.014 µM
- IC50 [3]: 0.454 µM
- IC50 [4]: 0.477 µM
- MIC (Klebsiella pneumoniae [5]): 1 mg/L (≈ 2.35 µM)
- MIC (Klebsiella pneumoniae [6]): 8 mg/L (≈ 18.8 µM)
- MIC (Klebsiella pneumoniae [7]): 8 mg/L (≈ 18.8 µM)
- MIC [8]: 1 mg/L (≈ 2.35 µM)
